The record followed here is ChEMBL document CHEMBL3286242, “Design, synthesis and biological evaluation of arylcinnamide hybrid derivatives as novel anticancer agents” (Eur J Med Chem, 2014).

pIC50: −log10 of the molar value. Activity calls are given as the source filed them. The rule behind the calls is not given here.

In general, pIC50 refers to the negative decadic logarithm of the IC50, by convention in mol/L.

The subject of one test is LoVo. The test can be described thus: Resistance ratio of IC50 for human LoVo/DX cells to IC50 for human LoVo cells. In kind it is functional. The essentials:
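Ratio of IC50 in resistant line to IC50 in parental line (CEMVbl-100/CEM; LoVoDoxo/LoVo), each IC50 from 72 h MTT dose–response curves, ≥3 independent experiments.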

The test system of test [1] is HeLa. The test can be described thus: Induction of apoptosis in human HeLa cells at 0.62 to 5 uM after 24 to 48 hrs by Annexin V/FITC staining-based flow cytometry. In kind it is functional, cell-based. The essentials: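 HeLa cells treated 24 or 48 h at indicated concentrations, then stained with annexin-V-FITC plus PI; flow cytometry with 488 nm excitation, 525 and 585 nm emission; live, early/late apoptotic and necrotic populations distinguished; means of three independent experiments.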
On the technique in general: Flow cytometry measures light scatter and fluorescence of single cells or particles in a stream.

Test [2] has as its system HeLa. The test can be described thus: Induction of apoptosis in human HeLa cells assessed as caspase activation at 2.5 uM after 48 hrs in presence of pan-caspase inhibitor z-VAD.fmk. In kind it is functional, cell-based. The essentials: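 HeLa cells given 2.5 μM compound for 48 h with or without 100 μM z-VAD.fmk pan-caspase inhibitor; viability measured; means ± SEM of three independent experiments, Student's t-test.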

A further test concerns PBMC. Nature of the test: Cytotoxicity against human PHA-stimulated PBMC assessed as growth inhibition after 72 hrs by MTT assay. In kind it is functional, cell-based. For orientation: Tetrazolium dyes change colour on reduction, which living cells bring about.
For test [3], the system named is HeLa. Nature of the test: Induction of apoptosis in human HeLa cells assessed as increase in Bak protein expression at 1 to 2.5 uM after 24 to 48 hrs by Western blotting analysis. The test is classed as functional, cell-based.
The target in the next test is Tubulin (Bos taurus) (UniProt Q6B856+Q862L2+Q862F3). Nature of the test: Inhibition of bovine brain tubulin polymerization at 20 uM by turbidimetry. The essentials: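 Purified bovine brain tubulin (10 μM) preincubated with compound in glutamate buffer at 30 °C, cooled to 0 °C, GTP added, then warmed to 30 °C in cuvettes; assembly followed turbidimetrically; concentrations up to 20 μM.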

In test [4] the test system is HeLa. The test can be described thus: Induction of apoptosis in human HeLa cells assessed as GSH depletion after 24 hrs by CMFDA staining-based flow cytometry. In kind it is functional, cell-based. The essentials:
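HeLa cells treated 24 h with compound, alone or with 100 μM NAC; harvested and loaded with 5 μM CMFDA, 30 min at 37 °C; intracellular GSH read as CMFDA fluorescence by flow cytometry; means ± SEM.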

The next test deals with HT-29. Nature of the test: Cytotoxicity against human HT-29 cells assessed as growth inhibition after 72 hrs by MTT assay. The test is classed as functional, cell-based. Particulars: HT-29, 72 h.
In test [5] the test system is HeLa. Nature of the test: Induction of apoptosis in human HeLa cells assessed as reduction in Mcl-1 protein expression at 2.5 uM after 48 hrs by Western blotting analysis. The test is classed as functional, cell-based. The essentials:
(§1)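 HeLa cells treated at indicated concentrations and times; washed in cold PBS, lysed 30 min at 0 °C, cleared at 15 000 × g; 20 μg protein resolved on 7.5–15% gradient SDS-PAGE, blotted to PVDF, primary antibodies 2 h room temperature, peroxidase secondary 60 min, ECL detection; β-actin reprobe for loading.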
For orientation: A western blot detects proteins with antibodies after separation by electrophoresis.

Test [6] concerns HeLa. The test can be described thus: Induction of apoptosis in human HeLa cells assessed as PARP cleavage at 1 to 2.5 uM by Western blotting analysis. In kind it is functional, cell-based. Conditions: TDE = time-dependent effect. The essentials:
as §1

The test system of test [7] is HeLa. Nature of the test: Cell cycle arrest in human HeLa cells assessed as accumulation at G2/M phase after 24 hrs by propidium iodide staining-based flow cytometry. In kind it is functional. The essentials: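 HeLa cells in exponential growth (2.5 × 10^5) treated 24 h at various concentrations; ethanol-fixed (70%, ice-cold), lysed with RNase A/0.1% Triton X-100, PI-stained; DNA content by flow cytometry, phase percentages from DNA histograms.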

With `C=C(Br)C(=O)Nc1ccc(/C=C/C(=O)Nc2cc(OC)c(OC)c(OC)c2)cc1`, the “Ratio IC50” value in the test with LoVo is reported as 0.6. For the same compound, the outcome in the test with HeLa [1] and in the test on HeLa [5] was Active. Also, the result with HeLa [2] and with HeLa [3] was inactive. In addition, the pIC50 in the test on PBMC is 6.62; with HT-29, 5.43. At Tubulin (Bos taurus), the inhibition entry is “inactive”. The Activity result with HeLa [4] is “Dose-dependent effect”; in the test on HeLa [6], “tde”; with HeLa [7], “Dose-dependent effect”.
